TNAP act hiacc – increases human TNAP activity under high phosphate acceptor concentration | P05186 | purified TNAP, CDP-star luminescence, 1 M DEA, 30 min; active compounds read high; 0 = EDTA background, 1 = DMSO-only activity | activation factor at 20 µM | 200,000 tested, under 10 active | AID 1136;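 active = activation factor at least 2 at 20 µM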
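Assay system: human TNAP; Input: enzyme diluted 1/800 final; Reagent: CDP-star luminogenic substrate at 100 µM final; Timing: 30 min, room temperature; Signal: luminescence; Evaluation: TNAP activation factor scaled between EDTA and DMSO control wells.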
NCF1 inh – inhibitors of human p47phox binding; p47phox/p22phox peptide binding, fluorescence polarization, 2 h; P14598; AID 1274; hit rate 0.53% among 220,000; inhibition, % at 24.7 µM;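 active = inhibition above about 30%, limit read from the data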;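 also: 0% = p47phox with labelled peptide and 100% = labelled peptide alone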
Target sequence (P14598 whole entry, looked up): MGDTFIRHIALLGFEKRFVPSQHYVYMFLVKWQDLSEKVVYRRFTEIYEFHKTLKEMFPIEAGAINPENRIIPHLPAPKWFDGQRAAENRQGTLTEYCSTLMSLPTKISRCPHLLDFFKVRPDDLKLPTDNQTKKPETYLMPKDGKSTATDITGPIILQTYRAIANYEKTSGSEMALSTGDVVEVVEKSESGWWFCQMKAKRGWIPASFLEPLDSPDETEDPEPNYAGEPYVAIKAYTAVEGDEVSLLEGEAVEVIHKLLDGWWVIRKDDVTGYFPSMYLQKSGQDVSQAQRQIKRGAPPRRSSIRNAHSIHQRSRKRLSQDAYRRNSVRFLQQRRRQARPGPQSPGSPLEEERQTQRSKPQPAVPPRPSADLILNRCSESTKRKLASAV
TNAP inh hiacc – TNAP (human) inhibition, high acceptor; P05186; inhibition, % at 20 µM; purified TNAP, CDP-star luminescence, 1 M DEA; hit rate 0.03% among 200,000;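 active = over 50% inhibition of tissue-nonspecific alkaline phosphatase at 20 µM in the single-dose screen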;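 also: plate controls were DMSO wells for no effect and EDTA-quenched wells as full inhibition for full effect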
Autophagy HCS – modulators of autophagy | MEF GFP-LC3 puncta imaging; test concentration mostly 10 µM | calls only at 10 µM (by protocol) | hit rate 0.98% among 190,000 | AID 463193;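 active = percentage of spot-positive cells more than 3 SD above its plate mean, without a fluorescence outlier flag or 80% toxicity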;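 also: spot-positive cell cutoff set from DMSO-treated cells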
Ins promoter up – MIN6 insulin promoter up-regulation. MIN6 insulin promoter-GFP reporter, high-content imaging; active compounds read high. z-score at 5 µM. hit rate 0.3% among 190,000;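 active = z-score above 3 at 5 µM with at least 500 cells counted in the well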
TNAP inh noacc – TNAP (human) inhibition, acceptor-free conditions; purified TNAP, CDP-star luminescence, 30 min; inhibition, % at 20 µM; hit rate 0.26% among 200,000; AID 1012;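 active = tissue-nonspecific alkaline phosphatase inhibition above about 50% at 20 µM in the single-dose screen, limit read from the data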;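 also: 0% = DMSO negative control and 100% = EDTA positive control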
* marks the source's active call; other numbers are inactive results; i = inactive; ? = inconclusive; nt = no result given; + = active, no number. Compounds with a hit are over-represented: about 1.8% of the library has one in this group of screens.

SMILES | TNAP act hiacc | NCF1 inh | TNAP inh hiacc | Autophagy HCS | Ins promoter up | TNAP inh noacc
Cc1nc(SCC(=O)Nc2c(C)nn(C)c2C)c2cnn(-c3ccccc3)c2n1 | 1 | -4 | -2 | i | -0.41 | -13
CCCCN(C(=O)c1ccc(Cl)c([N+](=O)[O-])c1)c1c(N)n(CCC)c(=O)[nH]c1=O | 1 | 4 | -1 | i | -0.04 | -9
CCCCCCCCCC[n+]1cccc2c3ccccc3ccc21 | 1 | 50* | 2 | i | ? | 1
O=C(NNc1nc2cc3c(cc2s1)OCCO3)c1ccccc1 | 1 | -5 | -1 | i | 0.08 | -134
CC(C)CCNC(=O)C(C)N(C(=O)c1snc(C(N)=O)c1N)c1cnc2ccccc2c1 (stereo unspecified) | 1 | -5 | 3 | i | 1 | 62*
c1cn2cc(-c3ccc4c(c3)OCO4)nc2s1 | 1 | 12 | -1 | i | -0.46 | -1
C/C(=N\N1CCN(C)CC1)c1ccc(Cl)c(Cl)c1 | 1 | 1 | -2 | i | -0.54 | -1
CC1CCCCN1C(=O)CCS(=O)(=O)c1cccc2nonc12 (stereo unspecified) | 1 | 2 | -4 | i | -0.35 | -10
C/C=C(\C)CN1CCCC(CO)(Cc2ccccc2)C1 (stereo unspecified) | 1 | -5 | -2 | i | nt | 0
CCN(CC)S(=O)(=O)c1cccc(C(=O)N[C@H](C(=O)NCc2ccccc2F)C(C)C)c1 | 1 | -15 | 1 | i | -0.69 | -5
O=P(O)(O)c1ccccc1OCc1ccccc1 | 1 | -12 | -1 | i | -0.48 | 15
Cc1nc(OCC(=O)c2ccc(Cl)cc2)c(C#N)c2c1COC(C)(C)C2 | 1 | 122* | -5 | i | -0.32 | 0
O=C1C(=O)N(CC2CCCO2)C(c2ccco2)/C1=C(/O)c1ccc(F)cc1 (stereo unspecified) | 1 | -7 | -2 | i | -0.4 | -2
CS(=O)(=O)N(CC(=O)N/N=C/c1ccc(OCC(=O)N2CCOCC2)cc1)c1ccccc1Cl | 1 | 5 | -1 | i | 0.03 | -17
CCOc1ccc(S(=O)(=O)N2c3ccccc3CC2C)cc1 (stereo unspecified) | 1 | 8 | 0 | + | ? | 0
COc1ccc(NC(=O)c2[nH]c(C)c(C(C)=O)c2C)cc1Cl | 1 | -8 | -1 | i | 3.8* | -4
CC1(C(=O)Nc2nnc(C(C)(C)C)s2)Cc2ccccc2C(=O)O1 (stereo unspecified) | 1 | -13 | -1 | i | nt | -8
CN(C)C=Nc1nonc1-c1ncn[nH]1 | 1.1 | 1 | -6 | + | 0.46 | 15
O=C(CCCN1C(=O)c2ccccc2C1=O)Nc1nncs1 | 1.1 | -1 | -5 | i | -1.5 | -16
CC(C)N(C)CCOC(=O)/C=C/c1ccccc1 | 1 | 38* | 1 | i | -0.1 | -8
CCOC(=O)C1(C/C(C)=N/NC(N)=O)CC(C)(C)OC1=O (stereo unspecified) | 1 | -1 | 3 | i | nt | -13
Oc1c(N=Nc2ccccn2)ccc2ccccc12 | 0.7 | 62* | 34 | + | ? | 38
CCC(=O)N1CCN(c2ccc(NC(=S)NC(=O)C(C)C)cc2)CC1 | 1 | nt | -3 | + | -0.19 | -6
COc1cc(SC#N)ccc1N=Cc1c(C)[nH]n(-c2ccc(Cl)cc2)c1=O | 1 | -9 | 0 | + | -2.3 | -8
COc1ccc(-c2csc(NC(=S)NC(=O)c3ccco3)n2)cc1 | 1 | -28 | 1 | + | -0.48 | 1
SMILES | TNAP act hiacc | NCF1 inh | TNAP inh hiacc | Autophagy HCS | Ins promoter up | TNAP inh noacc
Cc1cccc(/C=N/n2c(-c3ccccn3)n[nH]c2=S)c1 | 1 | -2 | -2 | i | -0.36 | 54*
CCc1c(C)[nH]c2nc3ccccc3n2c1=O | 1 | -15 | -1 | i | -0.32 | 51*
COc1cc(NC(=O)c2ccc(-c3ccc(Br)cc3)o2)ccc1NC(=O)C(C)C | 1.1 | -12 | -8 | + | -1.4 | -12
c1ccc2nc(-c3ccc(N4CCOCC4)cc3)ccc2c1 | 1 | -11 | 0 | i | 1.5 | 1
CSS(=O)(=O)c1cccc2cccnc12 | nt | -9 | nt | nt | 0.03 | nt
COc1ccccc1NC(=O)CSc1ccc2nnc(-c3ccncc3)n2n1 | 1 | -2 | -1 | i | 0.63 | 20
O=C(Cn1cnc2ccccc21)NC(c1ccccc1)c1ccccc1 | 1 | -1 | -4 | i | 1.3 | -15
C=C(C)C1CC=C(C)/C(=N/NC(=O)c2ccc(NC(=O)c3cccc(C)c3)cc2)C1 (stereo unspecified) | 1 | 37* | 0 | i | nt | -1
Oc1ccc(-c2nc3c4c(ncn3n2)-c2ccccc2CC42CCCC2)cc1 | 1.1 | -17 | -6 | i | -0.5 | 5
Cc1cc(SCC(=O)c2ccc(O)c(O)c2)nc2ccccc12 | 1 | -15 | 4 | i | -0.25 | 72*
Cc1ccc(N2C(=O)CC(Nc3ccccc3)C2=O)cc1 (stereo unspecified) | 1.1 | -3 | -6 | i | 0.25 | -11
COc1ccc(/C=N\NC(=O)c2ccc(=O)[nH]n2)cc1O | 0.9 | 2 | 6 | i | 0.59 | -10
CCOc1ccc(C(=O)OCC(=O)Nc2cc(C)on2)cc1OCC | 1 | -11 | 0 | i | 0.61 | -5
COc1cc(/C=C(/NC(=O)c2ccccc2)C(=O)N2CCN(C)CC2)c([N+](=O)[O-])cc1OC | 1.1 | 36* | -7 | i | 0.1 | -3
Nc1nc(CSc2n[nH]c(-c3ccccc3)n2)nc(Nc2ccccc2)n1 | 1 | -6 | 3 | i | 0.11 | 90*
Cc1cc(-c2ccccc2)nc(N(C)NC(=O)c2c(F)cccc2F)c1S(C)(=O)=O | 1 | 115* | -3 | i | 0.38 | -10
Cn1cc(NC(=O)c2cc(NC(=O)c3cc(NC=O)cn3C)cn2C)cc1C(=O)NCCC(=N)N | nt | -4 | nt | nt | 0.45 | nt
CCC(=O)Nc1cc(-c2cc3ccccc3oc2=O)ccc1OC | 1 | -7 | 1 | i | 0.05 | -6
O=C(COC(=O)c1ccccc1O)Nc1cc([N+](=O)[O-])ccc1Cl | nt | -5 | nt | nt | -0.85 | nt
Nc1[nH]nc2nc3ccccc3cc12 | 1 | 2 | 3 | i | 0.33 | -2
Cc1ccc(CNC(=O)c2cc3c(C)nc4ccccc4c3o2)cc1 | 1 | 9 | -2 | nt | -0.49 | -9
COc1ccc(OCC(=O)N/N=C/C=C/c2ccccc2)cc1 | 1 | 0 | -4 | i | -0.22 | -56
COc1ccc(C(=O)Oc2ccc(C(=S)N3CCOCC3)cc2)cc1 | 1.1 | 0 | -6 | + | -0.19 | -12
C/C(CC1CC2=C(CC1(C)C)C(C)(C)CCC2)=N\NC(N)=S (stereo unspecified) | 0.9 | -2 | 7 | + | -0.88 | -11

Bioassay records: PubChem, several laboratories
